Active and inactive are the calls of the source. No cut-off for these calls is given here.
Columns and labels:
Mus musculus [1] = assay: Antiinflammatory activity in ICR mouse assessed as reduction in carrageenan-induced paw oedema volume at 20 mg/kg, ip administered 30 mins before carrageenan challenge measured after 0 to 6 hrs by hydroplethysmometer; format: functional; set-up: scale not given: the % may be the effect or the level left
In short: (§1)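 Male ICR mice, 8 weeks, housed 5 per cage with 12:12 h light:dark cycle, 22 ± 1 °C, 60 ± 10% humidity, acclimatized at least 1 week. Compounds given i.p. (1–4 mg/kg; zileuton reference 20 mg/kg) 30 min before intraplantar carrageenan. Hind paw volume increase (oedema) followed for 6 h versus vehicle-treated group. Mean ± SEM, n = 6–8 per group.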

[2] = biological target: T1, Prostaglandin E synthase (Homo sapiens) (UniProt O14684); assay: Inhibition of IL-1beta-activated m-PGES-1 in microsome of human A549 cells assessed as remaining enzyme activity by measuring PGE2 formation at 10 uM preincubated for 15 mins followed by PGH2 addition measured after 1 min by RP-HPLC analysis; format: cell-based
T1 sequence (whole entry): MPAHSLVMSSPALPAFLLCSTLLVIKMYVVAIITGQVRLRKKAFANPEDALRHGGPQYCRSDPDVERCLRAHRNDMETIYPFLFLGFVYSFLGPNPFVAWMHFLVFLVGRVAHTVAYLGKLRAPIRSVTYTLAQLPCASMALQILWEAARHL
In short: (§2)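 Microsomes from A549 cells prepared by sonication and differential centrifugation (10,000 g, then 174,000 g), stored at −80 °C. Diluted in 0.1 M potassium phosphate pH 7.4 with 2.5 mM glutathione and preincubated with compound (DMSO vehicle, 1% final) 15 min at 4 °C. Started with 20 µM PGH₂ (final), run 1 min at 4 °C, stopped with FeCl₂/citric acid plus 11β-PGE₂ internal standard. PGE₂ isolated by C18 SPE and quantified by RP-HPLC with UV at 195 nm. IC50 from three determinations at 0.1, 1 and 10 µM.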

Mus musculus [3] = assay: Antiinflammatory activity in ICR mouse assessed as reduction in carrageenan-induced paw oedema volume at 4 mg/kg, ip administered 30 mins before carrageenan challenge measured after 4 hrs by hydroplethysmometer; format: functional; set-up: scale not given: the % may be the effect or the level left; in short: as §1
[4] = biological target: T1, Prostaglandin E synthase (Homo sapiens); assay: Inhibition of IL-1beta-activated m-PGES-1 in microsome of human A549 cells assessed as PGE2 formation at 10 uM preincubated for 15 mins followed by PGH2 addition measured after 1 min by RP-HPLC analysis; format: cell-based; in short: as §2
[5] = biological target: T2, Polyunsaturated fatty acid 5-lipoxygenase (Homo sapiens, UniProt P09917); assay: Inhibition of 5-LOX in human intact polymorphonuclear leukocytes preincubated for 15 mins with CaCl2, A23187 measured after 10 mins by HPLC analysis
T2 sequence (P09917 whole entry): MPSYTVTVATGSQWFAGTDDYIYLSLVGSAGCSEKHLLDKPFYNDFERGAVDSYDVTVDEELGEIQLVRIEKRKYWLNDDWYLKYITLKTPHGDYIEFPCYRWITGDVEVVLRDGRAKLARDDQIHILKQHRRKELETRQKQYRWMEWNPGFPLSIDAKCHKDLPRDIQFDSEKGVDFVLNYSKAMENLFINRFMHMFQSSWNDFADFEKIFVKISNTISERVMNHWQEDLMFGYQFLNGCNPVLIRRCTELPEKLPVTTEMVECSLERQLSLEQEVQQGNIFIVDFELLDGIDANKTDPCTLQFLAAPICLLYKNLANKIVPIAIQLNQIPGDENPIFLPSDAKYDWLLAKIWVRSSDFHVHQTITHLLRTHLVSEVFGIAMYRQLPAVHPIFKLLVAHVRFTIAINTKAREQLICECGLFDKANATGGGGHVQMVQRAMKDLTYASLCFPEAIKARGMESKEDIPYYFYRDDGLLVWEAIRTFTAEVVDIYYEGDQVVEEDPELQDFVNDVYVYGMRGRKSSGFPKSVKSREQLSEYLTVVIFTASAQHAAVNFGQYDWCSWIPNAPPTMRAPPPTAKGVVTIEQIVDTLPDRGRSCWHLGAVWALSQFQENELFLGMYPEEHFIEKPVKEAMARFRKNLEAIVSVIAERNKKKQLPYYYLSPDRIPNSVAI
In short: (§3)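 Human PMNL isolated from blood of healthy adult donors. 5 × 10⁶ cells in 1 ml PG buffer preincubated with compound for 15 min at 37 °C, then stimulated with 1 mM CaCl₂ plus 2.5 µM A23187. After 10 min at 37 °C, stopped with methanol, centrifuged, and supernatant products analyzed by HPLC. Mean ± S.E.M., n = 3–4.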

[6] = biological target: T2, Polyunsaturated fatty acid 5-lipoxygenase; assay: Inhibition of human recombinant 5-LOX expressed in Escherichia coli BL21 using arachidonic acid as substrate assessed as LTB4 formation preincubated for 15 mins measured after 10 mins by HPLC analysis
In short: (§4)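 Human recombinant 5-LOX expressed in E. coli BL21 (pT3-5LO) at 37 °C, purified, and used immediately. 0.5 µg enzyme in PBS/EDTA preincubated with compound for 15 min at 4 °C, then prewarmed 30 s at 37 °C. Reaction started with 2 mM CaCl₂ plus 20 µM arachidonic acid, run 10 min at 37 °C, and metabolites analyzed by HPLC. Mean ± S.E.M., n = 3–4.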

[7] = biological target: T3, Polyunsaturated fatty acid 5-lipoxygenase (Homo sapiens) (UniProt P09917); assay: Inhibition of human recombinant 5-LOX expressed in Escherichia coli BL21 using arachidonic acid as substrate assessed as remaining enzyme activity by measuring LTB4 formation at 10 uM preincubated for 15 mins measured after 10 mins by HPLC analysis; in short: as §4
T3 sequence (whole entry): T2 sequence (P09917 whole entry)

[8] = biological target: T3, Polyunsaturated fatty acid 5-lipoxygenase (Homo sapiens); assay: Inhibition of 5-LOX in human intact polymorphonuclear leukocytes assessed as remaining enzyme activity at 10 uM preincubated for 15 mins with CaCl2, A23187 measured after 10 mins by HPLC analysis; in short: as §3
[9] = biological target: T3, Polyunsaturated fatty acid 5-lipoxygenase (Homo sapiens); assay: Inhibition of human recombinant 5-LOX expressed in Escherichia coli BL21 using arachidonic acid as substrate assessed as remaining enzyme activity by measuring LTB4 formation at 1 uM preincubated for 15 mins measured after 10 mins by HPLC analysis; in short: as §4
Mus musculus [10] = assay: Antiinflammatory activity in ICR mouse assessed as reduction in carrageenan-induced paw oedema volume at 1 to 4 mg/kg, ip administered 30 mins before carrageenan challenge measured after 2 to 4 hrs by hydroplethysmometer relative to vehicle-treated control; format: functional, organism-based; in short: as §1
Prostaglandin E synthase = biological target: T4, Prostaglandin E synthase (Homo sapiens, UniProt O14684); assay: Inhibition of IL-1beta-activated m-PGES-1 in microsome of human A549 cells assessed as PGE2 formation preincubated for 15 mins followed by PGH2 addition measured after 1 min by RP-HPLC analysis; format: cell-based; in short: as §2
T4 sequence (O14684 whole entry): T1 sequence (whole entry)

Row | SMILES | IC50 [5] | IC50 [6] | other results
1 | CC(c1cc2ccccc2s1)N(O)C(N)=O (configuration not stated) [ZILEUTON] |  |  | Activity (Mus musculus [1]): 38.2%
2 | CCOC(=O)c1c(CSc2c(C)cc(C)cc2C)n(C)c2ccc(O)cc12 |  |  | Activity [2]: 87.3%; Activity (Mus musculus [3]): 60.9%; inhibition [4]: 27.8%
3 | CCOC(=O)c1c(CSc2ccccc2Cl)[nH]c2c1cc(OCC)c1ccccc12 | 1260 nM | 2040 nM | 
4 | CCOC(=O)c1c(CSc2ccccc2Cl)n(C)c2c1cc(O)c1ccccc12 | > 10000 nM | > 10000 nM | Activity [7]: 81.4%; Activity [8]: 61.9%
5 | CCOC(=O)c1c(CSc2ccccc2Cl)[nH]c2c1cc(OC)c1ccccc12 | 1150 nM | 1740 nM | 
6 | CCOC(=O)c1c(CSc2cccc(Cl)c2Cl)[nH]c2c1cc(O)c1ccccc12 | 657 nM | > 1000 nM | Activity [9]: 72%
7 | CCOC(=O)c1c(CSc2ccccc2Cl)n(C)c2c1cc(OC)c1ccccc12 | > 10000 nM | > 10000 nM | Activity [7]: 98.7%; Activity [8]: 97.6%
8 | CCOC(=O)c1c(CSc2ccccc2Cl)n(CC)c2c1cc(OCC)c1ccccc12 | > 10000 nM | > 10000 nM | Activity [7]: 99.4%; Activity [8]: 95.5%

The next lines start with results.

Row | IC50 [5] | IC50 [6] | SMILES | other results
9 | 257 nM | > 1000 nM | CCOC(=O)c1c(CSc2cccc(Cl)c2)[nH]c2c1cc(O)c1ccccc12 | Activity [9]: 63.8%
10 | 237 nM | 930 nM | CCOC(=O)c1c(CSc2ccc(Cl)c(Cl)c2)[nH]c2c1cc(O)c1ccccc12 | 
11 | 240 nM | 220 nM | CCOC(=O)c1c(CSc2cc(Cl)cc(Cl)c2)[nH]c2c1cc(O)c1ccccc12 | Activity (Mus musculus [3]): 60%; Activity (Mus musculus [10]): Active; IC50 (Prostaglandin E synthase): 13800 nM
12 | 182 nM | 820 nM | CCOC(=O)c1c(CSc2ccccc2Cl)[nH]c2c1cc(O)c1ccccc12 | 
13 | 290 nM | > 1000 nM | CCOC(=O)c1c(CSc2cc(C)cc(C)c2)[nH]c2c1cc(O)c1ccccc12 | Activity [9]: 63%
14 | 170 nM | > 1000 nM | CCOC(=O)c1c(CSc2c(C)cccc2C)[nH]c2c1cc(O)c1ccccc12 | Activity [9]: 65.9%
15 | 370 nM | 200 nM | CCOC(=O)c1c(CSc2c(C)cc(C)cc2C)[nH]c2c1cc(O)c1ccccc12 | Activity (Mus musculus [3]): 77.4%; IC50 (Prostaglandin E synthase): 1930 nM
16 | 255 nM | 330 nM | CCOC(=O)c1c(CSc2ccccc2C)[nH]c2c1cc(O)c1ccccc12 | 
17 | 190 nM | 170 nM | CCOC(=O)c1c(CSc2c(Cl)cccc2Cl)[nH]c2c1cc(O)c1ccccc12 | Activity (Mus musculus [3]): 9.1%; Activity (Mus musculus [10]): inactive; IC50 (Prostaglandin E synthase): 1330 nM

Source: ChEMBL document CHEMBL3758140, “Exploring the role of chloro and methyl substitutions in 2-phenylthiomethyl-benzoindole derivatives for 5-LOX enzyme inhibition” (Eur J Med Chem, 2016)
